Hits are enriched below; roughly 2.6% of the tested compounds scored in any of these assays.
NPY-Y2 antag: NPY-Y2 (human) receptor antagonism | actives 0.99% (n = 140,000) | inhibition, % at 2.7 µM | AID 793 | P49146 | NPY-Y2 expressing cells, antagonist mode; in the data active = inhibition above about 17%
Target sequence (P49146 whole entry, looked up): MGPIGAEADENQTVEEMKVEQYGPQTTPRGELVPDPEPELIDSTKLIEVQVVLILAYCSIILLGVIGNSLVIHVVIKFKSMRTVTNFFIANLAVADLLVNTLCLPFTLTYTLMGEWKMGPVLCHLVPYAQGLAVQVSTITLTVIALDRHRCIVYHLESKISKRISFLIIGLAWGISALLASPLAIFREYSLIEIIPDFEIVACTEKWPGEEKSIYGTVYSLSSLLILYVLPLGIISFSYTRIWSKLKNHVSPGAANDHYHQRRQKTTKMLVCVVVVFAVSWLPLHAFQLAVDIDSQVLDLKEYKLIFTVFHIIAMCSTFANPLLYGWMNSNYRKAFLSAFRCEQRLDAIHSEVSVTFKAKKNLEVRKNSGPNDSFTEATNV
b-catenin transl: beta-catenin nuclear translocation modulation; HeLa beta-catenin nuclear translocation, immunofluorescence imaging; nuclear translocation activity, % at 5 µM; actives 0.3% (n = 190,000); AID 1665;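 active = nuclear translocation activity above 50% at 5 µM, with a well cell count of 50 or more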;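 note: per-cell ratio of nuclear to cytoplasmic median beta-catenin stain intensity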
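Test system: human HeLa cells, endogenous beta-catenin. Times: 24 h compound exposure, 37°C. Measured by: beta-catenin immunofluorescence imaging with DAPI.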
NPY2 pot ag: human NPY-Y2 potentiation or agonism, primary screen; P49146; cells expressing NPY-Y2, potentiator/agonist read-out; activation, % at 3.6 µM; actives 0.45% (n = 220,000); AID 1359; in the data active = activation above about 27%;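 note: cells stimulated with NPY near EC25 plus isoproterenol at EC100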
NPY-Y1 antag: NPY-Y1 (human) receptor antagonism; P25929; HEK293-CNG Y1 cells, membrane potential fluorescence; NPY at EC95, then isoproterenol; inhibition, % at 3.6 µM; actives 1% (n = 200,000);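 active = inhibition above the campaign mean inhibition of all tested compounds plus 3 SD, cut at about 20% in these data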
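material = HEK293 cells with Y1 receptor plus CNG channel | also added = NPY 25 nM then isoproterenol 1 µM plus Ro 20-1724 25 µM | schedule = dye 3 h, compound 60 min room temperature, stimulation 45 min | measured by = membrane potential fluorescence | benchmarks = high control isoproterenol alone, low control NPY with isoproterenol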
NPY1 pot ag: human NPY-Y1 potentiation or agonism, primary screen. P25929. NPY-Y1 expressing cells, potentiator/agonist activation. activation, % at 3.6 µM. actives 0.37% (n = 220,000). AID 1304; in the data active = activation above about 33%, passing the limit was not always enough;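 note: cells stimulated with NPY at EC10 then isoproterenol at EC100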
MT stabilizer: stabilizes microtubules in HeLa cells | actives 0.83% (n = 200,000) | HeLa tubulin immunostaining HCS, 24 h; share of cells brighter than vehicle mean+2SD | % tubulin-high responders, % at 10 µM | AID 2205;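 active = plate Z-score above 3 for both tubulin-high and condensed-nucleus cell shares, with cell loss under 80%, at 10 µM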;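 note: anti alpha tubulin signal scored within the nucleus-defined area of each cell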
Each line names hits and unclear results; the compound was inactive in the other large screens.

Cc1nn(-c2cccc(C(F)(F)F)c2)c(Cl)c1/C=N/Nc1cccc(C(=O)O)c1	none
COC(CN(C(=O)CCl)C(C(=O)NC1CCCCC1)c1ccc(C)cc1)OC (centres undefined)	none
OCCCCNCc1cc(Br)ccc1OCc1ccccc1	none (no result: NPY-Y2 antag)
Cc1cccc(N2C(=O)C(Oc3ccc(Cl)cc3Cl)C2C=O)c1C (centres undefined)	NPY1 pot ag 54.0
COc1cc(NS(=O)(=O)c2ccc(OC)c(C)c2C)c(OC)cc1Cl	b-catenin transl 81.3, MT stabilizer 39.1
CCN1CCN(CC(O)COCC2COc3ccccc3O2)CC1 (centres undefined)	none (no result: NPY-Y2 antag)
Cc1cccc(OCCn2c(-c3ccco3)nc3ccccc32)c1	NPY-Y2 antag 20.3, NPY-Y1 antag 26.2
CCNC(=S)N/N=C/c1cc(C)n(-c2ccc(Cl)cc2)c1C	none (no result: NPY-Y2 antag)
CCOC(=O)C1=C(C)N=C2SC=C(C)N2C1c1ccc(OC)cc1 (centres undefined)	MT stabilizer 12 (no result: NPY-Y2 antag)
Cc1cc(NC(=O)COC(=O)c2ccc(S(=O)(=O)N3CCCc4ccccc43)cc2)no1	b-catenin transl 70, MT stabilizer 35
CCN(CC)C(CNS(=O)(=O)c1ccc(Cl)cc1)c1ccccc1 (centres undefined)	none (no result: NPY-Y2 antag)
CCOC(=O)C1=C(C)NC2=C(C(=O)OC2)C1c1ccccc1 (centres undefined)	b-catenin transl 81.3 (no result: NPY-Y2 antag)
O=C(N/N=C/c1cccs1)c1n[nH]c2c1CCC2	MT stabilizer 25
CCOC(=O)c1c(C)[nH]c(C(=O)OCC(=O)NC2CCS(=O)(=O)C2)c1C (centres undefined)	none
COc1cccc(C(=O)Nc2ncc3c(n2)CC(c2ccc(OC)cc2OC)CC3=O)c1 (centres undefined)	b-catenin transl 72.6
CC(Oc1ccc(Cl)cc1Cl)C(=O)Nc1ccncc1 (centres undefined)	b-catenin transl 52.4, MT stabilizer 56.1
CC1=Nc2cc(C(=O)NCCCOC(C)C)ccc2Sc2ccc(C)cc21	none (no result: NPY-Y2 antag)
O=C(COc1cccc2ccccc12)N/N=C/c1ccccc1OCc1ccc(C(=O)O)cc1	none (no result: NPY-Y2 antag)
COc1ccc(C2CC(=O)C(C(c3ccc(O)cc3)C3C(=O)CC(c4ccc(OC)cc4)CC3=O)C(=O)C2)cc1 (centres undefined)	none (no result: NPY-Y2 antag, NPY-Y1 antag, MT stabilizer)
CC(/C=N\NC(=O)Cn1c(C)nc2ccccc21)=C\c1ccccc1	none (no result: b-catenin transl)
N=c1c2c(ncn1Cc1ccco1)Oc1cc(O)ccc1C2c1ccccc1 (centres undefined)	none (no result: NPY-Y2 antag, NPY-Y1 antag, MT stabilizer)
O=C(COc1ccccc1C(=O)NCc1ccccn1)Nc1ccc(Br)cc1	none (no result: NPY-Y2 antag)
CC(C)(C)NC(=O)CSc1nc(-c2ccccc2)c(-c2ccccc2)[nH]1	MT stabilizer 15
COc1ccc2sc(N(CCN(C)C)C(=O)c3cc(Cl)sc3Cl)nc2c1	none (no result: NPY-Y2 antag)
Cc1cc2nc(-c3ccc(SCc4ccc(C(=O)O)cc4)nc3)[nH]c2cc1C	MT stabilizer 17.5 (no result: NPY-Y2 antag)
Cc1ccc(N2C(=N)/C(=C3/Nc4ccccc4S3)C(c3ccccc3)C2=O)cc1 (centres undefined)	none
COc1ccc(/C=N/NC(=O)c2cccc(O)c2)cc1Cn1nc(C)c([N+](=O)[O-])c1C	MT stabilizer 19 (no result: NPY-Y2 antag)
CCc1ccccc1NC(=S)/N=C(\N)Nc1nc(C)c2cc(C)ccc2n1	MT stabilizer 23
CCn1c(SCC(=O)Nc2sc3c(c2C#N)CCCC3)nnc1-c1ccco1	none
Cc1ccccc1C(=O)c1c[nH]c(C(N)=O)c1	NPY1 pot ag 111
COc1ccccc1Oc1cc(C#N)c(C#N)cc1-n1nnc2ccccc21	NPY-Y2 antag 19, NPY-Y1 antag 46
Cc1ccccc1C(=O)OCc1cnc(Cl)s1	none (no result: NPY-Y2 antag)
O=C(c1ccc2ncsc2c1)N1CCN(c2ccccc2Cl)CC1	none (no result: NPY-Y2 antag)
c1ccc(CCCNCC2COc3ccccc3O2)cc1 (centres undefined)	none (no result: NPY-Y2 antag)
CCC(C)(C(=O)NC1CCCC1)N(Cc1cccs1)C(=O)c1ccccn1 (centres undefined)	none (no result: NPY-Y2 antag)
COc1ccc(N/N=C(C)/C(=N/O)C(=O)Nc2ccccc2)cc1	none (no result: NPY-Y2 antag)
Oc1ccccc1OCc1nc2ccccc2s1	none
O=C(CCC1CCCCC1)Nc1c2c(nn1-c1ccc(F)cc1)CS(=O)(=O)C2	NPY-Y2 antag 30, NPY-Y1 antag 57
CCCCCc1ccc(OCCCC[n+]2cccc(C)c2)c(CCCCC)c1	MT stabilizer 56 (no result: NPY-Y2 antag)
COc1cccc(N2C(=O)/C(=C\c3cccs3)NC2=S)c1	NPY2 pot ag 69, NPY1 pot ag 48 (no result: NPY-Y2 antag)
CCOc1ccccc1Nc1nc2ccccc2n1C(C)C	none (no result: NPY-Y2 antag)
COC(=O)c1ccc(OC)c(CSc2nnc(COc3ccc(OC)cc3)o2)c1	none
Cc1cc(C)c2nc(N3CCN(C)CC3)c(C#N)cc2c1	NPY-Y2 antag 25.7, NPY-Y1 antag 52.1
CCC(C)NS(=O)(=O)c1ccc(-c2csnn2)s1 (centres undefined)	none
O=C(O)CCC(=O)c1ccc2c(c1)OCCO2	NPY-Y2 antag 18, NPY-Y1 antag 29 (no result: b-catenin transl)
CC(=O)OCCNC(=O)Cn1cnc2c1c(=O)n(C)c(=O)n2C	none
COc1ccc(-c2nc(C#N)c(NCc3ccc(C)cc3)o2)cc1OC	NPY-Y2 antag 27
O=C1CSC(c2cn(-c3ccccc3)nc2-c2cc3ccccc3oc2=O)N1Cc1ccccc1 (centres undefined)	MT stabilizer 31.0 (no result: b-catenin transl)
O=C(NCc1cccs1)C1CCN(c2ccc(S(=O)(=O)N3CCOCC3)cc2Cl)CC1	b-catenin transl 106, MT stabilizer 27
COc1ccc(CNCc2cccc(Oc3ccccc3)c2)cc1	NPY-Y1 antag 21 (no result: NPY-Y2 antag)
COc1ccc(OC)c2sc(N(CCN(C)C)C(=O)c3cc(Cl)sc3Cl)nc12	NPY2 pot ag 78.8, NPY1 pot ag 89.5 (no result: NPY-Y2 antag)
O=C(c1ccc(NC(=S)NCc2ccco2)cc1)N1CCCCC1	none (no result: NPY-Y2 antag)
Cc1ccc(Nc2nc(-c3sc(NC(=O)c4cccc(Cl)c4)nc3C)cs2)cc1	none (no result: b-catenin transl)
Cc1ccc(NC(=O)C2=C(c3ccccc3)S(=O)(=O)CCS2(=O)=O)cc1	NPY2 pot ag 55, NPY1 pot ag 56 (no result: NPY-Y2 antag)
CCOc1ccc(Nc2cc(C)nc(-n3nc(C)cc3C)n2)cc1	b-catenin transl 87
Clc1ccc(Oc2nc(N3CCOCC3)nc(N3CCOCC3)n2)cc1	none
COc1ccc(OC)c(CNC(=O)Cc2c(C(=O)O)[nH]c3ccccc23)c1	NPY1 pot ag 63.8
Cn1c2c(c(=O)n(C)c1=O)C1(C(=O)Nc3ccccc31)C(C#N)=C(N)O2 (centres undefined)	none (no result: b-catenin transl)
C=CCn1c(SCc2c(C)noc2C)nc2ccccc2c1=O	NPY-Y2 antag 29.3, NPY-Y1 antag 63.6, MT stabilizer 27.3 (no result: b-catenin transl)
O=C(NCCc1ccccc1)C1CCCN(S(=O)(=O)c2cnc[nH]2)C1 (centres undefined)	NPY2 pot ag 73 (no result: b-catenin transl)
Clc1ccc(Cn2ncc3c(NCc4ccccc4)ncnc32)c(Cl)c1	MT stabilizer 17

Screens as filed in PubChem.
